Bridge positions count the residues as written; N and C are the ends. Square brackets hold non-standard residues; d marks the D form. Peptide text beside a SMILES is read from it. * marks the point of attachment. X1 = CC[C@H](C)CCCCC(=O)*; Dab = NCC[C@H](N)C(=O)O

The conditions of data set [1]: degradation product of bacitracin; cited from earlier work.
For another data set, the system named is B. subtilis 168. Nature of the data set: Membrane fluidity, DiIC12 staining. The class given is cell-based. The settings on record: 5 × MIC, DiIC12, 0.3 mM ZnSO4, 30 °C, 0 to 60 min. A digest of the protocol:
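B. subtilis 168 overnight cultures were diluted 1:200 into LB containing 1% DMSO and 2 µg/mL DiIC12. At OD600 0.3 cells were washed in dye-free medium and given 0.3 mM ZnSO4, then treated at 5× MIC, with daptomycin as positive control. Incubation was at 30 °C and 850 rpm, sampling at 0–60 min for fluorescence microscopy on agarose slides. Representative of three independent experiments.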

A further data set deals with E. coli ATCC 25922. The data set can be described thus: MIC, broth microdilution. As to conditions: LB + 0.3 mM ZnSO4, 37 °C, 18 h, median of min. triplicates. The class given is cell-based. A digest of the protocol: (§1)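 Strains from glycerol stocks were grown overnight on blood agar at 37 °C. Single colonies went into TSB and grew to OD600 0.5, then were diluted 100-fold in LB + 0.3 mM ZnSO4 to 10^6 CFU/mL. Two-fold serial dilutions of test compound were made in triplicate in the same medium and mixed 1:1 with inoculum. Plates ran 18 h at 37 °C at 600 rpm. MIC was the median of at least triplicates, read visually.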

A further data set deals with E. faecium E155 (vanA). The data set can be described thus: MIC, broth microdilution. The class given is cell-based, Enterococcus faecium. The procedure, abridged: as §1
The next data set relates to E. faecium E0013 (vanA). Nature of the data set: MIC, broth microdilution. The class given is cell-based. The settings on record: LB + 0.3 mM ZnSO4. A digest of the protocol:
as §1

Another data set concerns E. faecium E0072 (vanA). The data set can be described thus: MIC, broth microdilution. The class given is cell-based. As to conditions: LB + 0.3 mM ZnSO4. The procedure, abridged:
as §1

The next data set concerns E. faecium E0300 (vanA). The data set can be described thus: MIC, broth microdilution. As to conditions: LB + 0.3 mM ZnSO4. The class given is cell-based. A digest of the protocol: as §1
Another data set concerns E. faecium E0321 (vanA). The data set can be described thus: MIC, broth microdilution. The class given is cell-based. The settings on record: LB + 0.3 mM ZnSO4. The procedure, abridged: as §1
The next data set relates to E. faecium E0333 (vanA). The data set can be described thus: MIC, broth microdilution. The class given is cell-based. The settings on record: LB + 0.3 mM ZnSO4. A digest of the protocol:
as §1

The next data set deals with E. faecium E0341 (vanA). The data set can be described thus: MIC, broth microdilution. The class given is cell-based. The settings on record: LB + 0.3 mM ZnSO4. A digest of the protocol:
as §1

The subject of the next data set is E. faecium E0506 (vanA). Nature of the data set: MIC, broth microdilution. The class given is cell-based. As to conditions: LB + 0.3 mM ZnSO4. The procedure, abridged: as §1
The next data set deals with E. faecium E0745 (vanA). Nature of the data set: MIC, broth microdilution. The class given is cell-based. As to conditions: LB + 0.3 mM ZnSO4. The procedure, abridged: as §1
The subject of the next data set is E. faecium E1130 (vanA). The data set can be described thus: MIC, broth microdilution. The class given is cell-based. The settings on record: LB + 0.3 mM ZnSO4. The procedure, abridged: as §1
Another data set relates to E. faecium E1441 (vanA). The data set can be described thus: MIC, broth microdilution. The class given is cell-based. The settings on record: LB + 0.3 mM ZnSO4. The procedure, abridged: as §1
A further data set concerns E. faecium E1679 (vanA). The data set can be described thus: MIC, broth microdilution. As to conditions: LB + 0.3 mM ZnSO4. The class given is cell-based. The procedure, abridged: as §1
The next data set deals with E. faecium E1763 (vanA). Nature of the data set: MIC, broth microdilution. The class given is cell-based. As to conditions: LB + 0.3 mM ZnSO4. The procedure, abridged:
as §1

A further data set concerns E. faecium E2297 (vanA). Nature of the data set: MIC, broth microdilution. The settings on record: LB + 0.3 mM ZnSO4. The class given is cell-based. The procedure, abridged: as §1
The next data set has as its system E. faecium E2373 (vanA). The data set can be described thus: MIC, broth microdilution. The class given is cell-based. The settings on record: LB + 0.3 mM ZnSO4. The procedure, abridged: as §1
For another data set, the system named is E. faecium E6016 (vanA). The data set can be described thus: MIC, broth microdilution. The class given is cell-based. As to conditions: LB + 0.3 mM ZnSO4. A digest of the protocol: as §1
The next data set relates to E. faecium E7312 (vanA). Nature of the data set: MIC, broth microdilution. The class given is cell-based. The settings on record: LB + 0.3 mM ZnSO4. A digest of the protocol:
as §1

Another data set has as its system E. faecium E7319 (vanA). Nature of the data set: MIC, broth microdilution. The class given is cell-based. The settings on record: LB + 0.3 mM ZnSO4. A digest of the protocol: as §1
A further data set relates to E. faecium E7413 (vanA). Nature of the data set: MIC, broth microdilution. The class given is cell-based. As to conditions: LB + 0.3 mM ZnSO4. The procedure, abridged: as §1
Data set [2] has as its system panel of E. faecium clinical isolates carrying the vanA vancomycin resistance gene. The data set can be described thus: MIC50 / MIC90 over the VRE panel. The class given is cell-based.
Where [3] appears, read: calculated over 19 vanA E. faecium clinical isolates, LB + 0.3 mM ZnSO4.

In the case of Bacitracin F, the nephrotoxicity entry in [1] is given as “nephrotoxic”.
Turning to Bacitracin, the “formation of regions of increased fluidity (RIF)” value in the data set with B. subtilis 168 is listed as “to a much lesser degree”.
Consider `CC[C@H](C)CCCCC(=O)N[C@@H](CCN)C(=O)N[C@H](C(=O)N[C@@H](CCN)C(=O)N[C@H]1CCNC(=O)[C@H]([C@@H](C)O)NC(=O)[C@H](CCN)NC(=O)[C@H](CCN)NC(=O)[C@H](CC(C)C)NC(=O)[C@@H](Cc2ccccc2)NC(=O)[C@H](CCN)NC1=O)[C@@H](C)O` [Polymyxin B] (X1-[Dab]T[Dab][Dab][Dab][dF]L[Dab][Dab]T; lactam 4-C (inferred); N-terminus assumed), for which, in the data set on E. coli ATCC 25922, the “MIC E. coli ATCC 25922” value was determined as 2 µg/mL.
Consider `CN[C@H](CC(C)C)C(=O)N[C@H]1C(=O)N[C@@H](CC(N)=O)C(=O)N[C@H]2C(=O)N[C@H]3C(=O)N[C@H](C(=O)N[C@H](C(=O)O)c4cc(O)cc(O)c4-c4cc3ccc4O)[C@H](O)c3ccc(c(Cl)c3)Oc3cc2cc(c3O[C@@H]2O[C@H](CO)[C@@H](O)[C@H](O)[C@H]2O[C@H]2C[C@](C)(N)[C@H](O)[C@H](C)O2)Oc2ccc(cc2Cl)[C@H]1O` [Vancomycin], for which, in the data set with E. faecium E155 (vanA) (LB + 0.3 mM ZnSO4, 37 °C, 18 h, median of min. triplicates), the “MIC E. faecium E155 vanA” value is greater than 64 µg/mL. Besides, in the data set with E. faecium E155 (vanA) (Table 2, LB + 0.3 mM ZnSO4), the “MIC E. faecium E155 vanA” value is greater than 64 µg/mL. Further, the “MIC E. faecium E0013 vanA” value in the data set with E. faecium E0013 (vanA) was greater than 64 µg/mL. Also, in the data set on E. faecium E0072 (vanA), the “MIC E. faecium E0072 vanA” value is greater than 64 µg/mL. In the data set with E. faecium E0300 (vanA), the “MIC E. faecium E0300 vanA” value is greater than 64 µg/mL. Moreover, the “MIC E. faecium E0321 vanA” value in the data set with E. faecium E0321 (vanA) is greater than 64 µg/mL. Also, the “MIC E. faecium E0333 vanA” value in the data set with E. faecium E0333 (vanA) was greater than 64 µg/mL. The “MIC E. faecium E0341 vanA” value in the data set on E. faecium E0341 (vanA) is greater than 64 µg/mL. Further, the “MIC E. faecium E0506 vanA” value in the data set on E. faecium E0506 (vanA) was greater than 64 µg/mL. In addition, the “MIC E. faecium E0745 vanA” value in the data set with E. faecium E0745 (vanA) was greater than 64 µg/mL. Also, in the data set with E. faecium E1130 (vanA), the “MIC E. faecium E1130 vanA” value was greater than 64 µg/mL. The “MIC E. faecium E1441 vanA” value in the data set on E. faecium E1441 (vanA) was greater than 64 µg/mL. Further, the “MIC E. faecium E1679 vanA” value with E. faecium E1679 (vanA) was greater than 64 µg/mL. Moreover, the “MIC E. faecium E1763 vanA” value in the data set with E. faecium E1763 (vanA) is greater than 64 µg/mL. For the same compound, the “MIC E. faecium E2297 vanA” value in the data set on E. faecium E2297 (vanA) is greater than 64 µg/mL. Besides, the “MIC E. faecium E2373 vanA” value in the data set with E. faecium E2373 (vanA) is greater than 64 µg/mL. Besides, the “MIC E. faecium E6016 vanA” value with E. faecium E6016 (vanA) was greater than 64 µg/mL. Moreover, the “MIC E. faecium E7312 vanA” value with E. faecium E7312 (vanA) was greater than 64 µg/mL. Besides, the “MIC E. faecium E7319 vanA” value in the data set on E. faecium E7319 (vanA) was greater than 64 µg/mL. For the same compound, in the data set on E. faecium E7413 (vanA), the “MIC E. faecium E7413 vanA” value is greater than 64 µg/mL. The “MIC for vancomycin, all strains of the vanA VRE selection” value in data set [2] (broader selection of VRE strains all carrying the vanA gene) was no less than 64 µg/mL. Moreover, in data set [2] (setting [3]), the MIC50 was greater than 64 µg/mL and the MIC90 was greater than 64 µg/mL.

The values are drawn from article PMC11260088 (Proceedings of the National Academy of Sciences of the …, 2024).
